The source made the active and inactive calls. No cut-off for these calls is given here.
Columns and labels:
MCF7 [1] = test: Antiproliferative activity against human MCF7 cells after 24 hrs by SRB assay; format: functional, cell-based; conditions: MCF7, 24 h
In short: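 MCF-7 cells are grown for 24 h with or without drug, then for a further 48 h. Total cell protein is measured by sulforhodamine B staining, and the IC₅₀ is derived from it.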

[2] = Inhibition of tubulin polymerization by turbidimetry
In short: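 Tubulin at 10 µM (1.0 mg/mL). Polymerization followed turbidimetrically at 350 nm in temperature-controlled spectrophotometers.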

[3] = Displacement of [3H]colchicine from tubulin at 50 uM by turbidimetry; conditions: in the assay text read “by DEAE-cellulose filter method” for “by turbidimetry”
In short: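 Binding of [³H]colchicine to tubulin (1.0 µM, 0.1 mg/mL) is measured by the DEAE-cellulose filter method. The radioligand is at 5.0 µM and test agents at 5 or 50 µM. Each is run in triplicate.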

[4] = Inhibition of tubulin in rat A10 cells assessed as induction of cellular microtubule disassembly after 18 hrs by indirect immunofluorescence technique; format: cell-based; conditions: A10, 18 h
In short: (§1)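 A-10 cells plated on glass coverslips and treated with compound at varying concentrations for 18 h. After fixation, microtubules immunostained with a β-tubulin antibody (indirect immunofluorescence) and nuclei stained with DAPI. Read by fluorescence microscopy. Percentage of cellular microtubule loss estimated visually across the concentration range.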

A10 = test: Inhibition of tubulin in rat A10 cells assessed as thinning of microtubule network at 20 uM after 18 hrs by fluorescence microscopy; format: cell-based; in short: as §1
CCRF-CEM = test: Growth inhibition of human CCRF-CEM cells after 48 hrs by SRB assay; format: functional
K562 = test: Growth inhibition of human K562 cells after 48 hrs by SRB assay; format: functional; conditions: K562, 48 h
MOLT-4 = test: Growth inhibition of human MOLT4 cells after 48 hrs by SRB assay; format: functional; conditions: MOLT-4, 48 h
[5] = Growth inhibition of human […] cells after 48 hrs by SRB assay; format: functional
SR = test: Growth inhibition of human SR cells after 48 hrs by SRB assay; format: functional
In short: (§2)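 NCI human tumor cell line panel. Cells exposed for 48 h to five concentrations in a 10-fold serial dilution. Growth inhibition read as total cell protein by sulforhodamine B staining. GI50 calculated from log dose–response curves.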

A549 = test: Growth inhibition of human A549 cells after 48 hrs by SRB assay; format: functional; conditions: A549, 48 h
EKVX = test: Growth inhibition of human EKVX cells after 48 hrs by SRB assay; format: functional
HOP-62 = test: Growth inhibition of human HOP62 cells after 48 hrs by SRB assay; format: functional; conditions: HOP-62, 48 h
HOP-92 = test: Growth inhibition of human HOP92 cells after 48 hrs by SRB assay; format: functional; conditions: HOP-92, 48 h
NCI-H226 = test: Growth inhibition of human NCI-H226 cells after 48 hrs by SRB assay; format: functional; conditions: NCI-H226, 48 h
NCI-H23 = test: Growth inhibition of human NCI-H23 cells after 48 hrs by SRB assay; format: functional; conditions: NCI-H23, 48 h
NCI-H322M = test: Growth inhibition of human NCI-H322M cells after 48 hrs by SRB assay; format: functional
NCI-H460 = test: Growth inhibition of human NCI-H460 cells after 48 hrs by SRB assay; format: functional; conditions: NCI-H460, 48 h
NCI-H522 = test: Growth inhibition of human NCI-H522 cells after 48 hrs by SRB assay; format: functional; conditions: NCI-H522, 48 h
COLO 205 = test: Growth inhibition of human COLO205 cells after 48 hrs by SRB assay; format: functional; conditions: COLO 205, 48 h
HCC 2998 = test: Growth inhibition of human HCC2998 cells after 48 hrs by SRB assay; format: functional; conditions: HCC 2998, 48 h
HCT-116 = test: Growth inhibition of human HCT116 cells after 48 hrs by SRB assay; format: functional; conditions: HCT-116, 48 h
HCT-15 = test: Growth inhibition of human HCT15 cells after 48 hrs by SRB assay; format: functional; conditions: HCT-15, 48 h
KM12 = test: Growth inhibition of human KM12 cells after 48 hrs by SRB assay; format: functional; conditions: KM12, 48 h
SW-620 = test: Growth inhibition of human SW620 cells after 48 hrs by SRB assay; format: functional; conditions: SW-620, 48 h; in short: as §2
SF-268 = test: Growth inhibition of human SF268 cells after 48 hrs by SRB assay; format: functional; conditions: SF-268, 48 h
In short: (§3)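 This is the NCI cell-line panel. Cells are exposed for 48 h to five concentrations in 10-fold serial dilution. Growth is read by the SRB protein assay, and GI₅₀ is calculated from log dose–response curves.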

SF-295 = test: Growth inhibition of human SF295 cells after 48 hrs by SRB assay; format: functional; conditions: SF-295, 48 h; in short: as §3
SF-539 = test: Growth inhibition of human SF539 cells after 48 hrs by SRB assay; format: functional; conditions: SF-539, 48 h; in short: as §2
SNB-19 = test: Growth inhibition of human SNB19 cells after 48 hrs by SRB assay; format: functional; conditions: SNB-19, 48 h; in short: as §2
U-251 = test: Growth inhibition of human U251 cells after 48 hrs by SRB assay; format: functional; conditions: U-251, 48 h; in short: as §2
LOX IMVI = test: Growth inhibition of human LOXIMVI cells after 48 hrs by SRB assay; format: functional; in short: as §3
Malme-3M = test: Growth inhibition of human MALME-3M cells after 48 hrs by SRB assay; format: functional; in short: as §3
M14 = test: Growth inhibition of human M14 cells after 48 hrs by SRB assay; format: functional; conditions: M14, 48 h; in short: as §3
SK-MEL-2 = test: Growth inhibition of human SK-MEL-2 cells after 48 hrs by SRB assay; format: functional; conditions: SK-MEL-2, 48 h; in short: as §2
SK-MEL-5 = test: Growth inhibition of human SK-MEL-5 cells after 48 hrs by SRB assay; format: functional; conditions: SK-MEL-5, 48 h; in short: as §2
UACC-257 = test: Growth inhibition of human UACC257 cells after 48 hrs by SRB assay; format: functional; conditions: UACC-257, 48 h; in short: as §2
UACC-62 = test: Growth inhibition of human UACC62 cells after 48 hrs by SRB assay; format: functional; conditions: UACC-62, 48 h; in short: as §2
IGROV-1 = test: Growth inhibition of human IGROV1 cells after 48 hrs by SRB assay; format: functional; conditions: IGROV-1, 48 h; in short: as §3
OVCAR-3 = test: Growth inhibition of human OVCAR-3 cells after 48 hrs by SRB assay; format: functional; conditions: OVCAR-3, 48 h; in short: as §3
OVCAR-4 = test: Growth inhibition of human OVCAR4 cells after 48 hrs by SRB assay; format: functional; conditions: OVCAR-4, 48 h; in short: as §3
OVCAR-5 = test: Growth inhibition of human OVCAR5 cells after 48 hrs by SRB assay; format: functional; conditions: OVCAR-5, 48 h; in short: as §3
OVCAR-8 = test: Growth inhibition of human OVCAR8 cells after 48 hrs by SRB assay; format: functional; conditions: OVCAR-8, 48 h; in short: as §3
SK-OV-3 = test: Growth inhibition of human SKOV3 cells after 48 hrs by SRB assay; format: functional; conditions: SK-OV-3, 48 h; in short: as §2
786-0 = test: Growth inhibition of human 786-0 cells after 48 hrs by SRB assay; format: functional; conditions: 786-0, 48 h; in short: as §3
A498 = test: Growth inhibition of human A498 cells after 48 hrs by SRB assay; format: functional; conditions: A498, 48 h; in short: as §3
ACHN = test: Growth inhibition of human ACHN cells after 48 hrs by SRB assay; format: functional; in short: as §3
CAKI-1 = test: Growth inhibition of human Caki1 cells after 48 hrs by SRB assay; format: functional; conditions: CAKI-1, 48 h; in short: as §3
RXF 393 = test: Growth inhibition of human RXF393 cells after 48 hrs by SRB assay; format: functional; conditions: RXF 393, 48 h; in short: as §3
SN12C = test: Growth inhibition of human SN12C cells after 48 hrs by SRB assay; format: functional; in short: as §2
TK-10 = test: Growth inhibition of human TK10 cells after 48 hrs by SRB assay; format: functional; conditions: TK-10, 48 h; in short: as §2
UO-31 = test: Growth inhibition of human UO31 cells after 48 hrs by SRB assay; format: functional; conditions: UO-31, 48 h; in short: as §2
PC-3 = test: Growth inhibition of human PC3 cells after 48 hrs by SRB assay; format: functional; conditions: PC-3, 48 h; in short: as §3
DU-145 = test: Growth inhibition of human DU145 cells after 48 hrs by SRB assay; format: functional; conditions: DU-145, 48 h; in short: as §3
MCF7 [6] = test: Growth inhibition of human MCF7 cells after 48 hrs by SRB assay; format: functional; conditions: MCF7, 48 h; in short: as §3
NCI/ADR-RES = test: Growth inhibition of human NCI/ADR-RES cells after 48 hrs by SRB assay; format: functional; in short: as §3
MDA-MB-231 = test: Growth inhibition of human MDA-MB-231 cells after 48 hrs by SRB assay; format: functional; conditions: MDA-MB-231, 48 h; in short: as §3
[7] = Growth inhibition of human Hs 578T cells after 48 hrs by SRB assay; format: functional; in short: as §3
MDA-MB-435 = test: Growth inhibition of human MDA-MB-435 cells after 48 hrs by SRB assay; format: functional; conditions: MDA-MB-435, 48 h; in short: as §3
BT-549 = test: Growth inhibition of human BT549 cells after 48 hrs by SRB assay; format: functional; conditions: BT-549, 48 h; in short: as §3
MCF7 [8] = test: Cell cycle arrest in human MCF7 cells by accumulation at G2/M phase at 0.1 uM after 48 hrs by flow cytometry (Rvb=5.9%); format: functional
MCF7 [9] = test: Cell cycle arrest in human MCF7 cells by accumulation at G2/M phase at 1 uM after 48 hrs by flow cytometry (Rvb=5.9%); format: functional
MCF7 [10] = test: Cell cycle arrest in human MCF7 cells by accumulation at G2/M phase at 5 uM after 48 hrs by flow cytometry (Rvb=5.9%); format: functional
MCF7 [11] = test: Cell cycle arrest in human MCF7 cells by accumulation at G2/M phase at 10 uM after 48 hrs by flow cytometry (Rvb=5.9%); format: functional
HUVEC = test: Antiangiogenic activity in HUVEC cells assessed inhibition of tube formation at 1 uM after 16 hrs by tube formation assay; format: functional, cell-based; conditions: Homo sapiens
In short: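 HUVEC cells (1 × 10⁵) are seeded onto a Matrigel surface and tube formation is scored after treatment.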

Aorta = test: Antiangiogenic activity in rat aortic rings assessed inhibition of sprouts formation at 5 uM after 6 days by aortic ring assay; format: functional, tissue-based
[12] = Displacement of [3H]colchicine from tubulin at 5 uM by DEAE-cellulose filter method

IC50 (MCF7 [1]): 900 nM
IC50 [2]: 31000 nM
inhibition [3]: 56%
EC50 [4]: 16500 nM
GI50 (CCRF-CEM): 2390 nM
GI50 (K562): 3460 nM
GI50 (MOLT-4): 3600 nM
GI50 (A549): 450 nM
GI50 (NCI-H226): 4140 nM
GI50 (NCI-H23): 140 nM
GI50 (NCI-H322M): 8440 nM
GI50 (NCI-H460): 28 nM
GI50 (NCI-H522): 200 nM
GI50 (COLO 205): 2200 nM
GI50 (HCC 2998): 410 nM
GI50 (HCT-116): 370 nM
GI50 (HCT-15): < 10 nM
GI50 (SW-620): 37 nM
GI50 (U-251): 25 nM
GI50 (SK-MEL-2): 3330 nM
GI50 (SK-MEL-5): 310 nM
GI50 (OVCAR-3): 2080 nM
GI50 (OVCAR-4): 2060 nM
GI50 (OVCAR-5): 1810 nM
GI50 (OVCAR-8): 300 nM
GI50 (SK-OV-3): < 10 nM
GI50 (786-0): 390 nM
GI50 (ACHN): 520 nM
GI50 (PC-3): 250 nM
GI50 (DU-145): 50 nM
GI50 (MCF7 [6]): 34 nM
GI50 (MDA-MB-231): 110 nM
GI50 (MDA-MB-435): 1950 nM
GI50 (BT-549): 21 nM
inhibition [12]: 4.4%
SMILES: COc1ccc(/C=C/C(=O)c2cc(OC)c(OC)c(OC)c2)cc1B(O)O
Activity (A10): Active
GI50 [5]: 1120 nM
GI50 (SR): 2180 nM
GI50 (EKVX): 1310 nM
GI50 (HOP-62): 98 nM
GI50 (HOP-92): 380 nM
GI50 (KM12): 15400 nM
GI50 (SF-268): 800 nM
GI50 (SF-295): 2730 nM
GI50 (SF-539): 35 nM
GI50 (SNB-19): < 10 nM
GI50 (LOX IMVI): 60 nM
GI50 (Malme-3M): 5490 nM
GI50 (M14): 1190 nM
GI50 (UACC-257): 4410 nM
GI50 (UACC-62): 34 nM
GI50 (IGROV-1): 88 nM
GI50 (A498): 4760 nM
GI50 (CAKI-1): 6390 nM
GI50 (RXF 393): 390 nM
GI50 (SN12C): 460 nM
GI50 (TK-10): 20900 nM
GI50 (UO-31): 320 nM
GI50 (NCI/ADR-RES): 50 nM
GI50 [7]: 46 nM
Activity (MCF7 [8]): 6.4%
Activity (MCF7 [9]): 7.1%
Activity (MCF7 [10]): 7.4%
Activity (MCF7 [11]): 14%
inhibition (HUVEC): Active
inhibition (Aorta): Active

From ChEMBL document CHEMBL1157725 (Bioorg Med Chem, 2010)
